From ChEMBL document CHEMBL1126694, “Antitumor agents. 141. Synthesis and biological evaluation of novel thiocolchicine analogs: N-acyl-, N-aroyl-, and N-(substituted benzyl)deacetylthiocolchicines as potent cytotoxic and antimitotic compounds” (J Med Chem, 1993) come the findings set out here.

What all share (assay type): functional
The subject of one assay is A549. The assay can be described thus: In vitro cytotoxicity against A549/ATCC cell line. The settings on record: Homo sapiens. An outline of the steps: (§1)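 Tested by the NCI in its tumor cell panel. GI50 (M) is reported as the concentration that caused 50% inhibition of tumor cell growth.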
Another assay has as its system DMS-114. Nature of the assay: In vitro cytotoxicity against DMS114 cell line. The settings on record: Homo sapiens. Put shortly: as §1
The next assay relates to HCT-15. The assay can be described thus: In vitro cytotoxicity against HCT-15 cell line. The note with it: Homo sapiens. An outline of the steps: as §1
The next assay concerns the target Tubulin. The assay can be described thus: In vitro inhibition of tubulin polymerization.
A short description of assay [1]: In vitro cytotoxicity against RXF cell line. The note with it: Homo sapiens. Put shortly: as §1
The subject of the next assay is SNB-19. Nature of the assay: In vitro cytotoxicity against SNB-19 cell line. The note with it: Homo sapiens. An outline of the steps: as §1
Another assay has as its system SK-MEL-5. Nature of the assay: In vitro cytotoxicity against SK-MEL-5 cell line. The note with it: Homo sapiens. An outline of the steps: as §1
A further assay relates to SR. Nature of the assay: In vitro cytotoxicity against SR cell line. The settings on record: Homo sapiens. An outline of the steps: as §1
The next assay relates to OVCAR. The assay can be described thus: In vitro cytotoxicity against OVCAR cell line. The settings on record: Homo sapiens. An outline of the steps:
as §1

Turning to `COc1cc2c(c(OC)c1OC)-c1ccc(SC)c(=O)cc1[C@@H](NCc1ccc([N+](=O)[O-])cc1)CC2`, the GI50 (in the assay with A549; with DMS-114; with HCT-15; in assay [1]; with SNB-19; in the assay with SK-MEL-5) was less than 10 nM each time. The GI50 in the assay on SR and in the assay on OVCAR was less than 10 nM throughout. Besides, the IC50 – broadly, the concentration at which inhibition is half-maximal – at Tubulin came to 2800 nM.

Turning to `COc1cc2c(c(OC)c1OC)-c1ccc(SC)c(=O)cc1[C@@H](NC(=O)c1cccc([N+](=O)[O-])c1)CC2`, the GI50 (as a rule, the concentration that inhibits growth by half) in the assay with A549 is 33.1 nM; with DMS-114 it was 16.6 nM; in the assay on HCT-15, 26.9 nM; in assay [1], 16.6 nM; in the assay with SNB-19, 26.9 nM; with SK-MEL-5, 18.2 nM. Moreover, the GI50 in the assay with SR was 8.51 nM; in the assay on OVCAR it was 19.1 nM. The compound also registered an IC50 against Tubulin of 3400 nM.

Consider `COc1ccc(CN[C@H]2CCc3cc(OC)c(OC)c(OC)c3-c3ccc(SC)c(=O)cc32)c(OC)c1OC`, for which the GI50 in the assay with DMS-114, in the assay with HCT-15, in the assay with SK-MEL-5, in the assay with SR and in the assay with OVCAR was less than 10 nM each time. This compound returned an IC50 against Tubulin of 2500 nM.

With `COc1cc(C(=O)N[C@H]2CCc3cc(OC)c(OC)c(OC)c3-c3ccc(SC)c(=O)cc32)cc(OC)c1OC`, the GI50 was 17 nM with A549; less than 10 nM in the assay with DMS-114; 33.9 nM in assay [1]; less than 10 nM in the assay with SK-MEL-5; less than 10 nM with SR; less than 10 nM in the assay with OVCAR.

As to `CCOC(=O)c1c(OC)cc(C(=O)N[C@H]2CCc3cc(OC)c(OC)c(OC)c3-c3ccc(SC)c(=O)cc32)cc1OC`, the GI50 with A549 is 427 nM; in the assay with DMS-114 it was 26.3 nM; in the assay with HCT-15, 447 nM; in assay [1], 234 nM; in the assay with SNB-19, 324 nM; in the assay on SK-MEL-5, 45.7 nM. Besides, the GI50 with OVCAR was 32.4 nM.

`COc1cc(CN[C@H]2CCc3cc(OC)c(OC)c(OC)c3-c3ccc(SC)c(=O)cc32)cc(OC)c1`: the GI50 is 37.1 nM with A549; 16.6 nM in the assay on DMS-114; less than 10 nM in the assay on HCT-15; less than 10 nM in assay [1]; 67.6 nM with SNB-19; less than 10 nM in the assay with SR. In addition, the IC50 on Tubulin was determined as 3400 nM.

For `COc1cc2c(c(OC)c1OC)-c1ccc(SC)c(=O)cc1[C@@H](NC(=O)c1ccc(C#N)cc1)CC2`, the 50% growth inhibitory concentration (GI50) with A549, in the assay with DMS-114, in the assay on HCT-15, with SNB-19, with SK-MEL-5 and in the assay with SR was less than 10 nM each time. In the assay on OVCAR, this compound had a GI50 of less than 10 nM.

Consider `COc1cc2c(c(OC)c1OC)-c1ccc(SC)c(=O)cc1[C@@H](NC(=O)c1ccc(Cl)cc1)CC2`, for which the GI50 (in the assay with A549; with DMS-114; with HCT-15; in assay [1]; with SNB-19; with SK-MEL-5) was less than 10 nM each time. Moreover, the GI50 with SR and in the assay with OVCAR was less than 10 nM throughout.

As to `COc1cc2c(c(OC)c1OC)-c1ccc(SC)c(=O)cc1[C@@H](NC(=O)c1ccc(OC(C)=O)cc1)CC2`, the GI50 is less than 100 nM in the assay on A549; 14.4 nM with DMS-114; less than 100 nM in the assay with HCT-15; 27.5 nM in assay [1]; 21.4 nM in the assay on SNB-19; 19.5 nM in the assay with SK-MEL-5. In addition, the GI50 in the assay on SR was 7.76 nM; with OVCAR it was 15.1 nM.

For the compound `COc1cc2c(c(OC)c1OC)-c1ccc(SC)c(=O)cc1[C@@H](NCc1cccc(C#N)c1)CC2`, the GI50 (with A549; in the assay on DMS-114; with HCT-15; in assay [1]; with SNB-19; in the assay on SK-MEL-5) was less than 7.59 nM in each case. Also, the GI50 in the assay with SR and in the assay with OVCAR was less than 7.59 nM throughout. In addition, the IC50 at Tubulin came to 2500 nM.

As for `COc1cc2c(c(OC)c1OC)-c1ccc(SC)c(=O)cc1[C@@H](NCc1ccccc1[N+](=O)[O-])CC2`, the GI50 (with A549; in the assay on DMS-114; in the assay on HCT-15; in assay [1]; in the assay on SNB-19; in the assay with SK-MEL-5) was less than 10 nM throughout. In the assay on OVCAR, the GI50 is less than 10 nM. This compound gave an IC50 on Tubulin of 3200 nM.

`CCCCCC(=O)N[C@H]1CCc2cc(OC)c(OC)c(OC)c2-c2ccc(SC)c(=O)cc21`: the GI50 (in the assay with A549; in the assay with DMS-114; with HCT-15; in assay [1]; with SNB-19; in the assay with SK-MEL-5) was less than 10 nM in each case. The GI50 in the assay on SR and with OVCAR was less than 10 nM each time.

`COc1cc2c(c(OC)c1OC)-c1ccc(SC)c(=O)cc1[C@@H](NC(=O)c1ccc([N+](=O)[O-])cc1)CC2`: the GI50 (with A549; in the assay on DMS-114; with HCT-15; in assay [1]; in the assay on SNB-19; with SK-MEL-5) was less than 10 nM throughout. The GI50 in the assay with SR and in the assay with OVCAR was less than 10 nM throughout.

As to `COc1cc2c(c(OC)c1OC)-c1ccc(SC)c(=O)cc1[C@@H](NC(=O)c1ccc(F)cc1)CC2`, the GI50 was 49 nM in the assay on A549; 26.9 nM in the assay with DMS-114; 42.7 nM in the assay with HCT-15; 28.8 nM in the assay on SNB-19; 30.2 nM in the assay on SK-MEL-5; 16.6 nM in the assay on SR. Also, it took 18.2 nM to inhibit growth in the assay on OVCAR by half (GI50).

Turning to `COc1cc2c(c(OC)c1OC)-c1ccc(SC)c(=O)cc1[C@@H](NCc1ccc(F)cc1)CC2`, the GI50 (in the assay with A549; in the assay with HCT-15; in [1]; with SNB-19; with SK-MEL-5; with SR) was less than 7.59 nM throughout. This compound also showed a GI50 with OVCAR of less than 7.59 nM. For the same compound, 2300 nM corresponded to half-maximal inhibition against Tubulin (IC50).

For the compound `COc1cc2c(c(OC)c1OC)-c1ccc(SC)c(=O)cc1[C@@H](NCc1ccc(C#N)cc1)CC2`, the GI50 (with A549; in the assay on DMS-114; in the assay on HCT-15; in [1]; with SNB-19; in the assay with SK-MEL-5) was less than 10 nM in each case. The GI50 with SR and in the assay on OVCAR was less than 10 nM each time. Further, the IC50 against Tubulin amounted to 2300 nM.

As to `COc1cc2c(c(OC)c1OC)-c1ccc(SC)c(=O)cc1[C@@H](NCc1cccc([N+](=O)[O-])c1)CC2`, the GI50 (in the assay on A549; with DMS-114; with HCT-15; in assay [1]; in the assay on SNB-19; with SK-MEL-5) was less than 10 nM each time. For the same compound, the GI50 in the assay with SR was greater than 100000 nM; in the assay on OVCAR it was less than 10 nM. The IC50 against Tubulin worked out at 2800 nM.

For `COc1cc2c(c(OC)c1OC)-c1ccc(OC)c(=O)cc1[C@@H](NC(C)=O)CC2` [COLCHICINE], the GI50 in the assay with A549, in the assay with HCT-15, in the assay with SK-MEL-5 and in the assay on OVCAR was less than 63.1 nM each time.
